The IC50 is the point on the concentration scale where inhibition reaches its midpoint.

Activity calls are given as the source filed them.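 Rule for the calls: active = IC50 of 10 µM or lower; inactive = IC50 above 10 µM.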 Some results are limits rather than exact numbers.

In PubChem BioAssay AID504679 (The Scripps Research Institute Molecular Screening Center, 2011) one finds IC50 data, which are given here for twelve compounds.

For the assay, the system named is E. coli V66 + T4 gene 2 phage, OD growth. Put plainly: E. coli RecBCD inhibitors, late-stage follow-up, counter-screen for AddAB inhibitor project, absorbance, V66 E. coli, dose response (AID 504679). Put shortly: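 Assay system: E. coli V66 bacteria. Measure: percent inhibition versus ciprofloxacin and DMSO wells. Controls: Ciprofloxacin-treated wells and DMSO-only wells. Compound dosing: 1:3 series, top 118.6 µM nominal. Schedule: 18 h at 37 °C. Replicates: triplicate. Probe or stimulus: mutant T4 phage, MOI 0.02. Technique: absorbance at 600 nm as bacterial growth measure.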
As for `O=C(Nc1ncccn1)c1ccc([N+](=O)[O-])o1`, the IC50 is > 119 µM (inactive).
Next, `O=C(OCC(=O)c1cccs1)c1ccc([N+](=O)[O-])o1`: > 119 µM (inactive).
Next, `C=CCn1c(Sc2ncc([N+](=O)[O-])s2)n[nH]c1=O`: 46.5 µM (inactive).
Next, `CCn1cc(C(=O)O)c(=O)c2cnc(N3CCN(C(=S)Nc4ccccc4C(F)(F)F)CC3)nc21`: 103 µM (inactive); `O=C(Nc1cccc(NC(=O)c2ccccc2Cl)c1)c1ccc([N+](=O)[O-])o1`: > 119 µM (inactive).
As to `Cc1ccc2nc(/C(C#N)=C\c3ccc([N+](=O)[O-])o3)[nH]c2c1`, the IC50 is > 119 µM (inactive).
Next, `NC(=O)c1ccsc1NC(=O)COC(=O)c1ccc([N+](=O)[O-])o1`: > 119 µM (inactive); `O=C(Nc1ccc(N2CCOCC2)cc1)c1ccc([N+](=O)[O-])o1`: > 119 µM (inactive).
The same measure for `O=C(NCc1cccnc1)c1ccc([N+](=O)[O-])o1`: 93.8 µM (inactive); for `Cc1cccnc1NC(=O)c1ccc([N+](=O)[O-])o1`: > 119 µM (inactive).
Next, `CC(=O)Nc1ccc2nc(NC(=O)c3ccc([N+](=O)[O-])o3)sc2c1`: > 119 µM (inactive); `N#Cc1c(NC(=O)c2ccc([N+](=O)[O-])o2)sc2c1CCC2`: > 119 µM (inactive).
